Experimental data from different studies.
Each line is one published result; the experiments were not run side by side.
Target: Serine/threonine-protein kinase ULK1 (ULK1, Homo sapiens, UniProt O75385)
Residues used in one study (O75385 1-1050): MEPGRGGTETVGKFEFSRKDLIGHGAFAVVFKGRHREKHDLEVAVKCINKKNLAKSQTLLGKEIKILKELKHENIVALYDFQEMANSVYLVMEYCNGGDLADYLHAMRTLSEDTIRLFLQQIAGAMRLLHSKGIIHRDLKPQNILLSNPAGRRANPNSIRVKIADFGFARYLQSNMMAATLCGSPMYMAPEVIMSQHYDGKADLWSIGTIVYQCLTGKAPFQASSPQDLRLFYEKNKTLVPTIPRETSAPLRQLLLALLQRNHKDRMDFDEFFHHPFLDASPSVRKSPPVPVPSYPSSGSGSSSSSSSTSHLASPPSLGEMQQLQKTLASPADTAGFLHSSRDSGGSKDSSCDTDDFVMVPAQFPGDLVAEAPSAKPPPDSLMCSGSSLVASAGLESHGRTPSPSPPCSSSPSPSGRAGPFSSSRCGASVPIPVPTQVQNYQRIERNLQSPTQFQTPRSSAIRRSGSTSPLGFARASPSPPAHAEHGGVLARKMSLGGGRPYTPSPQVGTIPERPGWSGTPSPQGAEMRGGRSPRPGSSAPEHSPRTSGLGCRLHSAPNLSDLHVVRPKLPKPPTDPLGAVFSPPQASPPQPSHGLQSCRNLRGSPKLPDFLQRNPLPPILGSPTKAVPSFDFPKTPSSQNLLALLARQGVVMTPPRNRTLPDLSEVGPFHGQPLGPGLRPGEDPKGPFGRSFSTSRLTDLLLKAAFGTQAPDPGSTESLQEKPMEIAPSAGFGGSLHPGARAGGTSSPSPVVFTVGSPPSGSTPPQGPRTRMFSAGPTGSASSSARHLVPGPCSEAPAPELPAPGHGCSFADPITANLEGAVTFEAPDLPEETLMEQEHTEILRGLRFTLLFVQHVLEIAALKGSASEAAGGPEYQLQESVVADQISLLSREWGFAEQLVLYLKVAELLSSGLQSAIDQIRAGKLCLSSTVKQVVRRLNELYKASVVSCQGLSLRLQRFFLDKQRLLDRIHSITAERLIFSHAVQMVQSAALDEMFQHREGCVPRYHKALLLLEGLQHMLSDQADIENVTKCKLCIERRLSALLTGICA

SMILES	assay	conditions	endpoint	result
O=C(Nc1cccc(Nc2ncc(Br)c(NCCc3cnc[nH]3)n2)c1)N1CCCC1	enzyme activity, inhibitor, radiometric	1 µM	remaining activity	6%
CC(=O)N1CCC(c2ccc(C(=O)NC(=N)N)cc2C(F)(F)F)CC1	cell-free assay, competition with immobilised ligand	1 µM	remaining binding	100%
O=C(NCCCNc1nc(Nc2cccc(NC(=O)N3CCCC3)c2)ncc1I)c1cccs1	enzyme activity, inhibitor, radiometric	1 µM	remaining activity	4%
CO[C@H]1CC[C@H](CNc2ccc(S(=O)(=O)NC(=O)c3ccc(N4CCN(CC5=C(c6ccc(Cl)cc6)CC(C)(C)CC5)CC4)cc3Oc3cnc4[nH]ccc4c3)cc2[N+](=O)[O-])CC1	cell-free assay, competition with immobilised ligand	1 µM	remaining binding	82%
Cc1nn(CC(F)(F)F)cc1Nc1ncc(C2CC2)c(NCc2ccc(S(N)(=O)=O)cc2)n1	enzyme activity, inhibitor, radiometric	1 µM	remaining activity	106%
COc1ccc(Nc2ncc(C(F)(F)F)c(NC3CC3)n2)cc1OC	thermal stability, DSF	10 µM	ΔTm	9.5 °C
O=C(Nc1cnn(-c2csc(C(=O)NC3COC3)c2)c1)Nc1ccccc1Cl	enzyme activity, inhibitor	5 µM	remaining activity	134%
Cc1nc(Cc2cccc(C(F)(F)F)c2)sc1-c1ccc(C(N)=O)nc1	cell-free assay, competition with immobilised ligand	1 µM	remaining binding	100%
COc1cccc2c(NCc3ccccc3)nc(-n3c(N)nc4ccccc43)nc12	target engagement in cells, inhibitor, chemoproteomics	20 mM	inhibition	-8.3%
Cc1ccc(C(=O)NCc2ccsc2)cc1C#Cc1cn(C(C)C)c2ncnc(N)c12	enzyme activity, inhibitor	1 µM	activity vs control	101%
O=C1NC(=O)c2cc(Nc3ccc(F)cc3)c(Nc3ccc(F)cc3)cc21	cell-free assay	0.5 µM	remaining signal	102%
CCc1ccccc1C(=O)Nc1n[nH]c2c(C)c(F)c(C3C(C#N)=C(C)N(C)C(C)=C3C#N)cc12	cell-free assay, competition with immobilised ligand	1 µM	remaining binding	29%
C#Cc1cccc(Nc2ncnc3cc(OCCOC)c(OCCOC)cc23)c1	cell-free assay	0.5 µM	remaining signal	113%
c1cc(CN2CCOCC2)cc(Nc2ncc(C3CC3)c(NCCc3c[nH]cn3)n2)c1	enzyme activity, inhibitor, radiometric	1 µM	remaining activity	24%
COc1cccc(CNC(=O)c2nc3scc(COCc4ccc(C(=O)O)cc4)c3c(=O)[nH]2)c1	cell-free assay, competition with immobilised ligand	1 µM	remaining binding	74%
FC(F)(F)Oc1cccc(-c2cnc3ccc(-c4ccncc4)nn23)c1	enzyme activity, inhibitor, radiometric	5 µM	activity vs control	92%
Cc1nn(CC(F)(F)F)cc1Nc1ncc(Br)c(NCc2ccc(S(N)(=O)=O)cc2)n1	enzyme activity, inhibitor, radiometric	1 µM	remaining activity	77%
N#CCCc1ccc2c(c1)-c1[nH]c3ccc([N+](=O)[O-])cc3c1CC(=O)N2	cell-free assay	0.5 µM	remaining signal	94.2%
CCC(=N\O)/C(C)=C/c1ccc(F)cc1	cell-free assay, competition with immobilised ligand	1 µM	remaining binding	85%
c1ccc(CNc2nc(N3CCOc4ccccc43)nc3c2CCCC3)cc1	target engagement in cells, inhibitor, chemoproteomics	20 mM	inhibition	-9%
CS(=O)(=O)N1CCCC(NC(=O)[C@H](CCC2CCCCC2)NC(=O)c2ccc(CNc3ncnc4c3nnn4-c3ccccc3)cc2)C1 (stereo partly shown)	cell-free assay, competition with immobilised ligand	0.1 µM	remaining binding	100%
NS(=O)(=O)c1ccc(CNc2nc(Nc3cccc(NC(=O)N4CCCC4)c3)ncc2Br)cc1	enzyme activity, inhibitor, radiometric	1 µM	remaining activity	66%
